Published values from different studies.
Compare with care: the assays were run in different laboratories.
Adra1a: Alpha-1A adrenergic receptor (Adra1a, Rattus norvegicus, UniProt P43140)
CCR2: C-C chemokine receptor type 2 (CCR2, Homo sapiens, UniProt P41597)
Plasmepsin II: Plasmepsin II (Plasmodium falciparum, UniProt P46925)
SIRT6: NAD-dependent protein deacylase sirtuin-6 (SIRT6, Homo sapiens, UniProt Q8N6T7)
CTSB: Cathepsin B (CTSB, Homo sapiens, UniProt P07858)
HTR7: 5-hydroxytryptamine receptor 7 (HTR7, Homo sapiens, UniProt P34969)
SCN5A: Sodium channel protein type 5 subunit alpha (SCN5A, Homo sapiens, UniProt Q14524)

SMILES	target	assay	test system	setting	inhibition [%]
Ic1cccc2cnccc12	Adra1a	ligand displacement, radioligand	–	10 µM	9
Cc1cnc(C(=O)NCCNC(=O)Cn2[nH]c(=O)c3ccccc3c2=O)cn1	Poly [ADP-ribose] polymerase 2 (PARP2, Homo sapiens, UniProt Q9UGN5)	enzyme activity, inhibitor	–	0.5 µM	~50
CN(Cc1ccc(NC(=O)C2=Cc3cc(-c4ccc(OCCCF)cc4)ccc3CCC2)cc1)C1CCOCC1	CCR2	ligand displacement, radioligand	–	1 µM, cell membranes	48
O=[N+]([O-])c1ccc(N2CCC(NCCC(O)c3csc4ccc(F)cc34)CC2)c(C(F)(F)F)c1 (centres unmarked)	Plasmepsin II	enzyme activity, inhibitor	–	5 µM	0
NC(=S)c1ccc(C(=O)NOCc2ccc(C(F)(F)F)cc2)cc1	SIRT6	enzyme activity, inhibitor, fluorescence	–	100 µM	89.2
CSSc1ccccc1C(=O)O	CTSB	enzyme activity, inhibitor, fluorescence	–	20 µM	100
O=C(c1ccc(F)cc1)N(Cc1ccccc1)C1CCCCC1	Adra1a	cell-free assay	–	10 µM	-1
OC(CCN1CCN(c2ccc(C(F)(F)F)cc2)CC1)c1csc2ccc(F)cc12 (centres unmarked)	Plasmepsin II	enzyme activity, inhibitor	–	5 µM	0
Cc1cccc(CONC(=O)c2ccc(C(N)=O)cc2)c1	SIRT6	enzyme activity, inhibitor, fluorescence	–	100 µM	84
CN(C)C1CCN(CC#Cc2nn(C3CCCC3)c3nc(NCc4ccccc4)ncc23)C1 (centres unmarked)	Serine/threonine-protein kinase pim-1 (PIM1, Homo sapiens, UniProt P11309)	enzyme activity, inhibitor, FRET	–	10 µM	2
COC(=O)c1ccc(C(=O)NOCc2ccccc2)cc1	SIRT6	enzyme activity, inhibitor, fluorescence	–	100 µM	52.2
O=C(NC1CCC1)[C@H](Cc1c[nH]c2ccccc12)NC(=O)[C@H](CCCCNC(=S)NCCc1nnn[nH]1)NS(=O)(=O)c1cccc(F)c1	SIRT6	enzyme activity, inhibitor	–	10 µM	6
CCCCCCOc1c(OC)cc2c3c1-c1cc4c(cc1CC3N(C)CC2c1ccccc1)OCO4 (centres unmarked)	HTR7	ligand displacement, radioligand	–	10 µM	-14.6
Cc1ccc(CNC(=O)[C@H](CCc2ccccc2)NC(=O)[C@H](CCc2ccccc2)NC(=O)[C@H](CCc2ccccc2)NC(=O)c2cnc(C)cn2)cc1	CTSB	enzyme activity, inhibitor	–	100 µM	-15
NCc1cccc(C(=O)NOCc2ccc(C(F)(F)F)cc2)c1	SIRT6	enzyme activity, inhibitor, fluorescence	–	100 µM	72.2
CNC(=O)c1cc2c(Oc3ccc(NC(=O)C4(C(=O)Nc5ccc(F)cc5)CC4)cc3)ccnc2cc1OC	Angiopoietin-1 receptor (TEK, Homo sapiens, UniProt Q02763, R849W)	enzyme activity, inhibitor, radiometric	–	1 µM	99

SMILES	target	assay	test system	setting	inhibition [%]
COc1cccc(Sc2ccc(CONC(=O)c3ccc(C(N)=O)cc3)cc2C(F)(F)F)c1	SIRT6	enzyme activity, inhibitor, fluorescence	–	100 µM	100
C1=CSC(=C2SC=CS2)S1	Ubiquitin carboxyl-terminal hydrolase 14 (USP14, Homo sapiens, UniProt P54578)	enzyme activity, inhibitor	–	17 µM	54
O=c1c2ccccc2c(Cc2ccc(Cl)cc2)nn1C1CCCNCC1 (centres unmarked)	SCN5A	ion current, inhibitor, patch clamp	CHO	10 µM	62
CN(Cc1ccc(NC(=O)C2=Cc3cc(-c4ccc(OCCCCCO)cc4)ccc3CCC2)cc1)C1CCOCC1	CCR2	ligand displacement, radioligand	–	1 µM, cell membranes	53
O=[N+]([O-])c1ccc(N2CCCN(CCC(O)c3csc4ccc(F)cc34)CC2)c(C(F)(F)F)c1 (centres unmarked)	Plasmepsin II	enzyme activity, inhibitor	–	5 µM	8
CCN(CC)CCNC(=O)C1CCN(c2ccc3nnc(-c4cccc(C)c4)n3n2)CC1	SCN5A	ion current, inhibitor, patch clamp	CHO	10 µM	9.9
CC/C(=N\NC(=O)NCc1cccc(O)c1)c1ccc(O)c(C)c1O	ALK tyrosine kinase receptor (ALK, Homo sapiens, UniProt Q9UM73, L1196M)	enzyme activity, inhibitor	–	0.1 µM	3
O=C(Nc1ccc(S(=O)(=O)N2CCC(Cl)CC2)cc1)c1ccc([N+](=O)[O-])o1	Adra1a	ligand displacement, radioligand	–	10 µM	19
NC(=O)c1ccc(C(=O)NOCc2cccc3ccccc23)cc1	SIRT6	enzyme activity, inhibitor, fluorescence	–	100 µM	92.2
CC1=NN(c2ccccc2)CC1	NADPH oxidase 4 (NOX4, Homo sapiens, UniProt Q9NPH5)	enzyme activity, inhibitor, fluorescence	–	100 µM, cell membranes	> 40
CCN(Cc1ccccc1C(F)(F)F)C(=O)C1CCN(S(=O)(=O)c2ccc3[nH]ncc3c2)CC1	Platelet-activating factor receptor (PTAFR, Homo sapiens, UniProt P25105)	ligand displacement, radioligand	–	10 µM	7
O=C(NOCc1ccc(C(F)(F)F)cc1)c1ccc(-c2nn[nH]n2)cc1	SIRT6	enzyme activity, inhibitor, fluorescence	–	100 µM	4.2
C/C(=C\C(=O)OCCCCCCCCC(=O)O)C[C@@H]1OC[C@H](C[C@@H]2O[C@H]2[C@@H](C)[C@H](C)O)[C@@H](O)[C@H]1O	C-C chemokine receptor type 5 (CCR5, Homo sapiens, UniProt P51681)	calcium signal, antagonist	U87/CD4/CCR5	100 µM	96
N#Cc1cc(Cn2c(N3CCCC3)nc3ccccc32)ccc1F	5-hydroxytryptamine receptor 6 (HTR6, Homo sapiens, UniProt P50406)	ligand displacement	–	10 µM	6.5
O=C(c1ccc(Cl)cc1)N(Cc1ccccc1)C1CCCCC1	HTR7	ligand displacement, radioligand	–	10 µM	19.2
NC(=O)c1ccc(C(=O)NOCc2ccc(Sc3ccccc3Cl)c(C(F)(F)F)c2)cc1	SIRT6	enzyme activity, inhibitor, fluorescence	–	100 µM	99.1
